The target of assay [1] is Kappa-type opioid receptor (Cavia porcellus) (UniProt P41144).
Assay [2] addresses Mu-type opioid receptor (Cavia porcellus) (UniProt P97266).
Assay [3] concerns the target Kappa-type opioid receptor (Homo sapiens) (UniProt P41145). Description: Competitive inhibition of Ethylketazocine on Guinea pig ileal longitudinal muscle for the opioid receptor kappa at 20 nM. It is filed as functional. The essentials: (§1)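 Electrically stimulated guinea pig ileal longitudinal muscle, κ agonist ethylketazocine. The antagonist was preincubated for 15 min before agonist testing. Agonist IC50 was measured with and without antagonist on the same preparation. IC50 ratio = IC50 with antagonist / control IC50. Ke = [antagonist]/(IC50 ratio − 1).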

The target of assay [4] is Kappa-type opioid receptor (Cavia porcellus) (UniProt P41144). Description: Antagonistic potency at opioid receptor kappa (20 nM) (Ke =IC50 in the presence of antagonist divided by the control IC50 value). It is filed as functional. Put shortly:
as §1

Assay [5] shares this target. In words: Selectivity ratio is IC50 value of opioid receptor kappa to that of opioid receptor delta.
The target of assay [6] is Delta-type opioid receptor (Mus musculus) (UniProt P32300). Description: Antagonistic potency at opioid receptor delta (100 nM) (Ke =IC50 in the presence of antagonist divided by the control IC50 value). The format is functional. The essentials: (§2)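 Electrically stimulated mouse vas deferens preparation, δ agonist DADLE. The antagonist was incubated with the tissue for 15 min before agonist testing. DADLE IC50 was measured with and without antagonist on the same preparation. IC50 ratio = IC50 with antagonist / control IC50. Ke = [antagonist]/(IC50 ratio − 1).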

Assay [7] concerns the target Mu-type opioid receptor (Cavia porcellus) (UniProt P97266). Description: Selectivity ratio is IC50 value of mu-opioid receptor to that of delta-opioid receptor.
Assay [8] has as its target Kappa-type opioid receptor (Homo sapiens) (UniProt P41145). To be noted: 100 nM.
In assay [9] the target is Mu-type opioid receptor (Homo sapiens) (UniProt P35372). To be noted: 100 nM.
The target of assay [10] is Kappa-type opioid receptor (Homo sapiens) (UniProt P41145). Description: Competitive inhibition of Ethylketazocine on Guinea pig ileal longitudinal muscle for the opioid receptor kappa at 200 nM. The format is functional. The essentials:
as §1

Assay [11] has as its target Mu-type opioid receptor (Homo sapiens) (UniProt P35372). Description: Competitive inhibition of Morphine on Guinea pig ileal longitudinal muscle for the opioid receptor mu at 200 nM. It is filed as functional. The essentials:
(§3)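 Electrically stimulated guinea pig ileal longitudinal muscle, μ agonist morphine. The antagonist was preincubated for 15 min before agonist testing. Agonist IC50 was measured with and without antagonist on the same preparation. IC50 ratio = IC50 with antagonist / control IC50. Ke = [antagonist]/(IC50 ratio − 1).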

A further assay addresses Mu-type opioid receptor (Cavia porcellus, UniProt P97266). In words: Compound was evaluated for the binding affinity to Opioid receptor mu using [3H]DAMGO as radioligand in guinea pig brain membrane. It is filed as cell membranes.
The target of assay [12] is Mu-type opioid receptor (Cavia porcellus) (UniProt P97266). In words: Selectivity ratio is Ki value of mu-opioid receptor to that of delta-opioid receptor.
The target is the same in assay [13]. In words: Antagonistic potency at opioid receptor mu (200 nM) (Ke =IC50 in the presence of antagonist divided by the control IC50 value). It is filed as functional. Put shortly: as §3
The target of assay [14] is Delta-type opioid receptor (Mus musculus) (UniProt P32300). In words: Antagonistic potency at opioid receptor delta (200 nM) (Ke =IC50 in the presence of antagonist divided by the control IC50 value). The format is functional. Put shortly:
as §2

Assay [15] addresses Kappa-type opioid receptor (Cavia porcellus, UniProt P41144). In words: Compound was evaluated for the binding affinity to opioid receptor kappa using [3H]-EK as radioligand in guinea pig brain membrane. The format is cell membranes. Put shortly: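 Radioligand displacement in guinea pig brain membranes, modified from an earlier published method. [3H]EK was used with 1 μM DAMGO present to block μ sites.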

The target of assay [16] is Kappa-type opioid receptor (Cavia porcellus) (UniProt P41144). Description: Antagonistic potency at opioid receptor kappa (200 nM) (Ke =IC50 in the presence of antagonist divided by the control IC50 value). It is filed as functional. The essentials:
as §1

The target is the same in assay [17]. Description: Selectivity ratio is Ki value of opioid receptor kappa to that of delta-opioid receptor.
The target is the same in assay [18]. In words: Selectivity ratio is IC50 value of opioid receptor kappa to that of delta-opioid receptor.
The target in assay [19] is Delta-type opioid receptor (Mus musculus) (UniProt P32300). In words: Antagonistic potency at opioid receptor delta (20 nM) (Ke =IC50 in the presence of antagonist divided by the control IC50 value). The format is functional. Put shortly: as §2

SMILES strings stand for the structures.

`Cn1c2c(c3c1[C@@H]1Oc4c(O)ccc5c4[C@@]14CCN(CC1CC1)[C@H](C5)[C@]4(O)C3)CCCC2`: the Ke is 254 in assay [1] and 158 in assay [2].

Turning to `Oc1ccc2c3c1O[C@H]1C(c4ccc[nH]4)=CC[C@@]4(O)[C@@H](C2)N(CC2CC2)CC[C@]314`, the IC50 ratio in [3] amounted to 89. For the same molecule, the Ke in assay [4] amounted to 0.23; in assay [6], 8.2. In addition, the Ratio in assay [5] came out at 0.03.

As to `Oc1ccc2c3c1O[C@H]1c4nc5ccccc5cc4C[C@@]4(O)[C@@H](C2)N(CC2CC2)CC[C@]314`, the Ratio was determined as 6 in assay [7] and 8 in assay [5]. The IC50 ratio in [8] was found to be 7.5; in assay [9], 9.9. The Ke in assay [1] was 15.4; in assay [6], 1.9; in assay [2] it was 11.

Regarding `Oc1ccc2c3c1O[C@H]1C(c4c[nH]c5ccccc45)=CC[C@@]4(O)[C@@H](C2)N(CC2CC2)CC[C@]314`, the IC50 ratio in [10] is 243; in [11], 189. The Ratio in assay [7] came out at 0.21; in assay [12], 0.6; in assay [17], 6; in assay [18], 0.16. The Ki on Mu-type opioid receptor is 0.63 nM; in assay [15], 6.2 nM. For the same molecule, the Ke is 1.1 in [13], 5.1 in assay [14] and 0.83 in assay [16].

As for `Oc1ccc2c3c1O[C@H]1c4oc5ccccc5c4C[C@@]4(O)[C@@H](C2)N(CC2CC2)CC[C@]314`, the Ke came out at 27 in assay [13], 0.27 in [19] and 48 in assay [16].

Turning to `Oc1ccc2c3c1O[C@H]1c4nc5ccccc5nc4C[C@@]4(O)[C@@H](C2)N(CC2CC2)CC[C@]314`, the IC50 ratio in assay [10] came out at 21; in assay [11], 37. Moreover, the Ratio in assay [7] was 3; in [12] it was 9; in assay [5], 5; in assay [17], 227. Moreover, the Ke came to 5.5 in [13], 1.9 in assay [19] and 10 in assay [16].

On to `Oc1ccc2c3c1O[C@H]1C(c4ccccc4)=CC[C@@]4(O)[C@@H](C2)N(CC2CC2)CC[C@]314`, for which the IC50 ratio in [9] stood at 148. For the same molecule, the Ke in [1] was 1.7; in assay [6] it was 13.5; in [2] it was 0.68.

(Values after ChEMBL document CHEMBL1125701 (J Med Chem, 1991).)
